In ChEMBL document CHEMBL1137542, “Probing multivalent carbohydrate-lectin interactions by an enzyme-linked lectin assay employing covalently immobilized carbohydrates” (Bioorg Med Chem, 2007):

Legend:
[1] = Inhibition of binding of HRP labeled WGA to immobilized N-acetyl-glucosamine; set-up: species or system Triticum aestivum
Method in brief: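 Covalent GlcNAc surface: amino plates activated with 0.5% 1,4-phenylene diisothiocyanate in DMSO for 3 h, then treated overnight with 1 mM spacer-linked GlcNAc amine at pH 10.1. Blocking was 1% BSA. WGA-HRP (1 μg mL⁻¹ final) was pre-incubated with inhibitor dilutions for 60 min at 37 °C, then incubated on the plates for 90 min at 37 °C. ABTS/H₂O₂ read at 405 nm. IC50 from % inhibition, duplicate.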

[2] = Inhibition of binding of HRP labeled WGA to immobilized porcine stomach […]; set-up: species or system Triticum aestivum
Method in brief: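 Plates coated overnight at room temperature with porcine stomach mucin (4.12 μg mL⁻¹ in PBS, pH 7.3), then blocked with 1% BSA, 90 min at 37 °C. WGA-HRP (1 μg mL⁻¹ final) pre-incubated 60 min at 37 °C with serially diluted inhibitor, then 90 min at 37 °C on plates. ABTS/H₂O₂ read-out at pH 4.0, 30 min, stopped with H₂SO₄, A405. IC50 from % inhibition curves, duplicate.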

Triticum aestivum [3] = test: Inhibition of binding of HRP labeled WGA to immobilized porcine stomach […] relative to N-acetyl-glucosamine
Method in brief: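 IC50 measured in the PSM-coated ELLA (WGA-HRP 1 μg mL⁻¹ final, 60 min pre-incubation with inhibitor, 90 min at 37 °C, ABTS read at 405 nm, duplicate). Relative potency β is the GlcNAc IC50 divided by the ligand IC50, with GlcNAc set to β = 1.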

Triticum aestivum [4] = test: Inhibition of binding of HRP labeled WGA to immobilized N-acetyl-glucosamine relative to N-acetyl-glucosamine
Method in brief: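 IC50 values come from the covalently immobilized GlcNAc ELLA (thiourea-linked spacer GlcNAc, WGA-HRP 1 μg mL⁻¹, 37 °C incubations, ABTS read at 405 nm, duplicate). β expresses potency relative to GlcNAc, with GlcNAc set to β = 1.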

## CC(=O)N[C@H]1[C@H](OC/C=C\COC(=O)NCCN(CCNC(=O)OC/C=C\CO[C@@H]2O[C@H](CO)[C@@H](O)[C@H](O)[C@H]2NC(C)=O)CCNC(=O)OC/C=C\CO[C@@H]2O[C@H](CO)[C@@H](O)[C@H](O)[C@H]2NC(C)=O)O[C@H](CO)[C@@H](O)[C@@H]1O
[1]
  IC50: 0.055 µM
[2]
  IC50: 25 mM
Triticum aestivum [3]
  Activity: 40
Triticum aestivum [4]
  Activity: 420

## CC(=O)N[C@@H]1[C@@H](O)[C@H](O)[C@@H](CO)O[C@H]1O [N-ACETYLGLUCOSAMINE]
[1]
  IC50: 23 µM
[2]
  IC50: 1000 mM
Triticum aestivum [3]
  Activity: 1

## CC(=O)N[C@H]1[C@H](OC/C=C\COC(=O)NCCNCCNC(=O)OC/C=C\CO[C@@H]2O[C@H](CO)[C@@H](O)[C@H](O)[C@H]2NC(C)=O)O[C@H](CO)[C@@H](O)[C@@H]1O
[2]
  IC50: 40 mM
Triticum aestivum [3]
  Activity: 25

## CC(=O)N[C@H]1[C@H](OC/C=C\COC(=O)NCc2cccc(CNC(=O)OC/C=C\CO[C@@H]3O[C@H](CO)[C@@H](O)[C@H](O)[C@H]3NC(C)=O)c2)O[C@H](CO)[C@@H](O)[C@@H]1O
[2]
  IC50: 20 mM
Triticum aestivum [3]
  Activity: 50

## CC(=O)N[C@H]1[C@H](OC/C=C\COC(=O)NCc2ccc(CNC(=O)OC/C=C\CO[C@@H]3O[C@H](CO)[C@@H](O)[C@H](O)[C@H]3NC(C)=O)cc2)O[C@H](CO)[C@@H](O)[C@@H]1O
[1]
  IC50: 0.088 µM
[2]
  IC50: 15 mM
Triticum aestivum [3]
  Activity: 67
Triticum aestivum [4]
  Activity: 260

## CC(=O)N[C@H]1[C@H](OC/C=C\COC(=O)NCc2ccccc2)O[C@H](CO)[C@@H](O)[C@@H]1O
[2]
  IC50: 100 mM
Triticum aestivum [3]
  Activity: 10

## CC(=O)N[C@H]1[C@H](OC/C=C\COC(=O)NCCCOCCOCCOCCCNC(=O)OC/C=C/CO[C@@H]2O[C@H](CO)[C@@H](O)[C@H](O)[C@H]2NC(C)=O)O[C@H](CO)[C@@H](O)[C@@H]1O
[1]
  IC50: 0.288 µM
[2]
  IC50: 75 mM
Triticum aestivum [3]
  Activity: 13
Triticum aestivum [4]
  Activity: 80

## CC(=O)N[C@H]1[C@H](OC/C=C\CO)O[C@H](CO)[C@@H](O)[C@@H]1O
[1]
  IC50: 12 µM
[2]
  IC50: 500 mM
Triticum aestivum [3]
  Activity: 2
Triticum aestivum [4]
  Activity: 1.9

## C=CCO[C@@H]1O[C@H](CO)[C@@H](O)[C@H](O)[C@H]1NC(C)=O
[1]
  IC50: 10 µM
[2]
  IC50: 280 mM
Triticum aestivum [3]
  Activity: 3.6
Triticum aestivum [4]
  Activity: 2.3

## CCCNC(=O)OC/C=C\CO[C@@H]1O[C@H](CO)[C@@H](O)[C@H](O)[C@H]1NC(C)=O
[2]
  IC50: 240 mM
Triticum aestivum [3]
  Activity: 4.2

## CC(=O)N[C@H]1[C@H](OC/C=C\COC(=O)NCCCOCCCCOCCCNC(=O)OC/C=C\CO[C@@H]2O[C@H](CO)[C@@H](O)[C@H](O)[C@H]2NC(C)=O)O[C@H](CO)[C@@H](O)[C@@H]1O
[2]
  IC50: 60 mM
Triticum aestivum [3]
  Activity: 17
